Laboratory results reported in ChEMBL document CHEMBL3808289, “Discovery of a Selective Series of Inhibitors of Plasmodium falciparum HDACs” (ACS Med Chem Lett, 2016).
Activity calls are given as the source filed them. No cut-off for these calls is given here.

Assays:
[1] = Intrinsic clearance in human liver microsomes at 1 uM by LC-MS/MS analysis; assay type: ADME; details: read-out: CLH
[2] = Intrinsic clearance in CD1 mouse liver microsomes at 1 uM by LC-MS/MS analysis; assay type: ADME; details: read-out: CLH
Plasmodium falciparum = test: Antimalarial activity against Plasmodium falciparum 3D7 infected human erythrocytes assessed as parasite growth inhibition after 72 hrs by spectrophotometry; assay type: functional, organism-based; details: 3D7, 72 h
Summary of the method: (§1)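 Cell-based read-outs (parasite growth in erythrocytes; class I HDAC activity in HeLa) were run with multiple repetitions of each assay to limit variability.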

[3] = Inhibition of class 1 histone deacetylase in human HeLa cells using FLUOR DE LYS as fluorescent substrate after 4 hrs by spectrophotometry; assay type: cell-based; summary of the method: as §1
Histone deacetylase 1 [4] = target: T1, Histone deacetylase 1 (Homo sapiens, UniProt Q13547); test: Inhibition of recombinant human His-tagged HDAC1 expressed in insect cells preincubated for 10 mins followed by addition of FLUOR DE LYS as fluorescent substrate measured after 1 hr by spectrophotometry
[5] = Clearance in NMRI mouse plasma 2 mg/kg, iv by LC-MS/MS analysis; assay type: ADME, organism-based
[6] = Inhibition of HDAC1 in Plasmodium falciparum 3D7 infected in human erythrocytes assessed as histone H4 hyperacetylation at lysine8 residue by western blotting method; assay type: cell-based
Summary of the method: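 P. falciparum parasites inside erythrocytes were treated with increasing compound concentrations. Histone H4 lysine 8 acetylation was analysed, and the concentration giving hyperacetylation was expressed as an EC50.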

Histone deacetylase 1 [7] = target: T1, Histone deacetylase 1; test: Inhibition of human HDAC1 at 5 uM
[8] = target: Histone deacetylase 2 (Homo sapiens) (UniProt Q92769); test: Inhibition of human HDAC2 at 5 uM
Histone deacetylase 3 = Histone deacetylase 3 (Homo sapiens, UniProt O15379); test: Inhibition of human HDAC3
Summary of the method: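 HDAC3 was measured within a human HDAC enzyme panel (HDAC1–7 and 9), with concentrations tested up to 5 μM.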

[9] = target: Histone deacetylase 4 (Homo sapiens) (UniProt P56524); test: Inhibition of human HDAC4 at 5 uM
[10] = target: Histone deacetylase 5 (Homo sapiens) (UniProt Q9UQL6); test: Inhibition of human HDAC5 at 5 uM
[11] = target: T2, Protein deacetylase HDAC6 (Homo sapiens) (UniProt Q9UBN7); test: Inhibition of human HDAC6 at 5 uM
T2 sequence (whole entry): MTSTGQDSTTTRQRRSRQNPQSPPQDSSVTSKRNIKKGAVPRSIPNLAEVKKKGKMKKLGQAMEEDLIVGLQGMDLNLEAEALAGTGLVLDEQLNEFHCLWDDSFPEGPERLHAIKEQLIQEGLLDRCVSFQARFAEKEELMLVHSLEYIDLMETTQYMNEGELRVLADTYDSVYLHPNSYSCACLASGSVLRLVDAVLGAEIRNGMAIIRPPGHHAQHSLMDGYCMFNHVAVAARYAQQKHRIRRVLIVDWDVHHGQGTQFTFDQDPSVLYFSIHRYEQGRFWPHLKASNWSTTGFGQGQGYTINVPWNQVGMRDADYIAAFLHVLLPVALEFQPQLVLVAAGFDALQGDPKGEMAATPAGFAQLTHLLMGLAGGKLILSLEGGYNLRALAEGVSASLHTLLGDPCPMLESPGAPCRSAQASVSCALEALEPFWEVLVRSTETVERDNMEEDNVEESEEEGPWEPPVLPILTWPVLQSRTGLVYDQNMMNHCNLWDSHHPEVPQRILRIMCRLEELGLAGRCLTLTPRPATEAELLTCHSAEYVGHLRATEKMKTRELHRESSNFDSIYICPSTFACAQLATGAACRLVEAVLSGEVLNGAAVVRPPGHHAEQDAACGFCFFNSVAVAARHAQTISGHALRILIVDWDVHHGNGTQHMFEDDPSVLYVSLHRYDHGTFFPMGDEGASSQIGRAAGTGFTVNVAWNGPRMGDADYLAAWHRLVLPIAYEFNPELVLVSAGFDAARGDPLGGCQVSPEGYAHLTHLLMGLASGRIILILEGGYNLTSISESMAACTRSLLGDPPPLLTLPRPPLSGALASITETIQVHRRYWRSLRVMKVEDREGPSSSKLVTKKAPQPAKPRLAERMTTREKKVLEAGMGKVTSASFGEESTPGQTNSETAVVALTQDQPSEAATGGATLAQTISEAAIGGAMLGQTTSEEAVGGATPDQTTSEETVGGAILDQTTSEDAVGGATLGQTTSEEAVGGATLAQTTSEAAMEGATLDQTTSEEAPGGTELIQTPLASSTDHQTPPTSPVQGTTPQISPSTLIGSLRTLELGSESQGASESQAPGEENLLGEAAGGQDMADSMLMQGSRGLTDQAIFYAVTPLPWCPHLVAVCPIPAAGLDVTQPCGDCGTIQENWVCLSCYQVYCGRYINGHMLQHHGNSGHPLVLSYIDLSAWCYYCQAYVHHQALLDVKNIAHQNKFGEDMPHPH

[12] = target: T3, Histone deacetylase 7 (Homo sapiens) (UniProt Q8WUI4); test: Inhibition of human HDAC7 at 5 uM
T3 sequence (whole entry): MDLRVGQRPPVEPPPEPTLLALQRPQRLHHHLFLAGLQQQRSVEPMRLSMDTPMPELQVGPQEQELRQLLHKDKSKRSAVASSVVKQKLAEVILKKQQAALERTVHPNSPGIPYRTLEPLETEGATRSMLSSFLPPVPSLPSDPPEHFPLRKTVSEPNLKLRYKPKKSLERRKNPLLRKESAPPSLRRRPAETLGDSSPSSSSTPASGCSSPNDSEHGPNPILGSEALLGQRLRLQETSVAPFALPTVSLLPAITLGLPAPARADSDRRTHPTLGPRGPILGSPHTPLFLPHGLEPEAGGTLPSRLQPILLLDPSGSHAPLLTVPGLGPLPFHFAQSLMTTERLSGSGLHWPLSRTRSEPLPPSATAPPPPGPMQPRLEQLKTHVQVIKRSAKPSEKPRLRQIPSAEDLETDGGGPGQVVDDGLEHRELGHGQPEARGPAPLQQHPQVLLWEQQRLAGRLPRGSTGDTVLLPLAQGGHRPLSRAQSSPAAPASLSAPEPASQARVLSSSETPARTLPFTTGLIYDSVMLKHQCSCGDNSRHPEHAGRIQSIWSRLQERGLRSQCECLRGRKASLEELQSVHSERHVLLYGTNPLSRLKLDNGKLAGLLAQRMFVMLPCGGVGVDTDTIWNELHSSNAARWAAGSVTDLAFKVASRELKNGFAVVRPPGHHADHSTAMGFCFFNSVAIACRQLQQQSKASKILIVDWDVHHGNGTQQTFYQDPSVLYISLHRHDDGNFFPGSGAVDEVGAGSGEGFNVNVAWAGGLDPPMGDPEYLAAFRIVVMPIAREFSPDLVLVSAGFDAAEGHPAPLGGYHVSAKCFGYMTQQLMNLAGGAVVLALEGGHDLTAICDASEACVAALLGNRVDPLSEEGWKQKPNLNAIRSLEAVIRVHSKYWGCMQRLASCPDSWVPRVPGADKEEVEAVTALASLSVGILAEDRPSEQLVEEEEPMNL

[13] = target: Histone deacetylase 9 (Homo sapiens) (UniProt Q9UKV0); test: Inhibition of human HDAC9 at 5 uM
[14] = Cytotoxicity against human HeLa cells assessed as cell viability after 72 hrs by CellTiter-Glo assay; assay type: cell-based
[15] = Cytotoxicity against human HUVEC cells assessed as cell viability after 72 hrs by CellTiter-Glo assay; assay type: cell-based
[16] = Intrinsic clearance in Han Wistar rat liver microsomes at 1 uM by LC-MS/MS analysis; assay type: ADME; details: read-out: CLH

T1 sequence (Q13547 whole entry): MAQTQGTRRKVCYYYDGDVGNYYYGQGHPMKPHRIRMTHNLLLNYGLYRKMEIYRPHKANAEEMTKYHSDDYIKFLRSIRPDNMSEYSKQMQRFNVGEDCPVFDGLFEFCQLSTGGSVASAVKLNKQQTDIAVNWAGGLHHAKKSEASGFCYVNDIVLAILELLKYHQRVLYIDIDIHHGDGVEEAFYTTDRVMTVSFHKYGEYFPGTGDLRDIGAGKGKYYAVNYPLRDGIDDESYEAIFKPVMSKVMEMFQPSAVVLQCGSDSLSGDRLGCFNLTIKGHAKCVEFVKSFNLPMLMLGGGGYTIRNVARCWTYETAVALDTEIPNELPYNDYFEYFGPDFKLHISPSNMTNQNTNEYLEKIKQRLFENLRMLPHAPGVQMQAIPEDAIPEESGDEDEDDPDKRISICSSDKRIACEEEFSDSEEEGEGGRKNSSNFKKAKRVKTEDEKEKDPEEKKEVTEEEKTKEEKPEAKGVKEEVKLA
Sequence of Histone deacetylase 3 (O15379 whole entry): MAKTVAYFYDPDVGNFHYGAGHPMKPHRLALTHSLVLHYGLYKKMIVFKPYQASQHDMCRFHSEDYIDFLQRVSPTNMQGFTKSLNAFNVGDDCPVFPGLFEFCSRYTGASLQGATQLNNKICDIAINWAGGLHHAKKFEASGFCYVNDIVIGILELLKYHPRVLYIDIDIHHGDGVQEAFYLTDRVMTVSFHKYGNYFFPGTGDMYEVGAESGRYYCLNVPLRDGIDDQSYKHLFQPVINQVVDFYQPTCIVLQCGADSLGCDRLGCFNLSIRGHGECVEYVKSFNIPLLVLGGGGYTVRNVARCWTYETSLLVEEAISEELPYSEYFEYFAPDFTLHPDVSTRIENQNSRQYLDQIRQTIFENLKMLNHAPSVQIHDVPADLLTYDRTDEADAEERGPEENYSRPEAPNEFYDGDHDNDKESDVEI
Sequence of Histone deacetylase 4 (Homo sapiens) (P56524 whole entry): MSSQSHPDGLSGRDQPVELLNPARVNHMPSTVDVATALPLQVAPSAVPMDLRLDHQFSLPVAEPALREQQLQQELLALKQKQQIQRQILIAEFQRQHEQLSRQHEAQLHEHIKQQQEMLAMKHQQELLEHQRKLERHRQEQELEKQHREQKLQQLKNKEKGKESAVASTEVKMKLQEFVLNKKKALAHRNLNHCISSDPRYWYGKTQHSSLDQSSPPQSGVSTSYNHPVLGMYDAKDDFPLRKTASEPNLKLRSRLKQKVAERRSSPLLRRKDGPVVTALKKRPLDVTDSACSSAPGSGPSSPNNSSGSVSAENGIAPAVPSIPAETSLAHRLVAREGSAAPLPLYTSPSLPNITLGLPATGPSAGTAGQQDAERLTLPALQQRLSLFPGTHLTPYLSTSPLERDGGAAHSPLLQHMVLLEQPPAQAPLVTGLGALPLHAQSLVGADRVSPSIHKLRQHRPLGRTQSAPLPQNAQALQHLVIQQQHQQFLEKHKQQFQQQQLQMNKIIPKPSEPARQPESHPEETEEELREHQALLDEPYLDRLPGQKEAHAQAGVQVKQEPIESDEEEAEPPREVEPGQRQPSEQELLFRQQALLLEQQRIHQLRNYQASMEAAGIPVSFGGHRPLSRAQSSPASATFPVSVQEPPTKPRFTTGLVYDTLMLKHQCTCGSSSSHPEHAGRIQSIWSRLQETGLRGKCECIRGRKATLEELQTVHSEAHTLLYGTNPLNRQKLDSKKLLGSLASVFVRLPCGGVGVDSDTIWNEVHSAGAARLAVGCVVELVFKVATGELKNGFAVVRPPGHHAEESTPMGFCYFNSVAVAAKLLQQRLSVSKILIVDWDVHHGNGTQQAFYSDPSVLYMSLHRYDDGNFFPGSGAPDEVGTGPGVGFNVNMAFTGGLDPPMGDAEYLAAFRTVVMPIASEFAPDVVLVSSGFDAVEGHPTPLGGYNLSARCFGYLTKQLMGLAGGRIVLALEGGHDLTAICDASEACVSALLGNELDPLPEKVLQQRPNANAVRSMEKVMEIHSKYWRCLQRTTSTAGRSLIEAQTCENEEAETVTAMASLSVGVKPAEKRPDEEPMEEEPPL
Sequence of Histone deacetylase 9 (Homo sapiens) (Q9UKV0 whole entry): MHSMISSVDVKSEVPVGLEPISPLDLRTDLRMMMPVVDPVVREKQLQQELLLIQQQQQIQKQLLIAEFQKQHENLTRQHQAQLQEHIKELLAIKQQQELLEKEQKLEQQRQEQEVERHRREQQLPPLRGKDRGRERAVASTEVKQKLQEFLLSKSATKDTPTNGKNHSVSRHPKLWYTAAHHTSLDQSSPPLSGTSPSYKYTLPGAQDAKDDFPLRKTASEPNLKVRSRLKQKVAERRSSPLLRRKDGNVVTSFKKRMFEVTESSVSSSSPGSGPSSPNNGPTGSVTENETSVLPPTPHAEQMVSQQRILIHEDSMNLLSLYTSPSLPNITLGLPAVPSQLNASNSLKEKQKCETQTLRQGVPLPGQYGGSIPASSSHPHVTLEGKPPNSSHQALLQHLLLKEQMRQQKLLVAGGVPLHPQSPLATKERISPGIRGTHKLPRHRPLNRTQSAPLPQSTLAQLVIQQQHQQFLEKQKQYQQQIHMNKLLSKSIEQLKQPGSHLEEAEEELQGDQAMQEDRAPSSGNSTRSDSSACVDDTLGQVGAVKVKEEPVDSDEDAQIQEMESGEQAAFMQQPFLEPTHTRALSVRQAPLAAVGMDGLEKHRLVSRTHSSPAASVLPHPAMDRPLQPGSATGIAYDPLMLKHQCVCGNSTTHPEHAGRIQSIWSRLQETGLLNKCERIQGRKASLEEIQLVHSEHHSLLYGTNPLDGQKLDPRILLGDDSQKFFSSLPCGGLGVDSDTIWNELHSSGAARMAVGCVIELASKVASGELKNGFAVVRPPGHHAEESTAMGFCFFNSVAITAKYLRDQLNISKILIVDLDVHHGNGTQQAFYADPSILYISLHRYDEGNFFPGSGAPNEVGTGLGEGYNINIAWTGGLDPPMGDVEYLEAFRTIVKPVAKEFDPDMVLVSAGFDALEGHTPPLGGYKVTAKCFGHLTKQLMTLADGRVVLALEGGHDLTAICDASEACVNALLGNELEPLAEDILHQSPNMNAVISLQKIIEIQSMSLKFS
Sequence of Histone deacetylase 2 (Homo sapiens) (Q92769 whole entry): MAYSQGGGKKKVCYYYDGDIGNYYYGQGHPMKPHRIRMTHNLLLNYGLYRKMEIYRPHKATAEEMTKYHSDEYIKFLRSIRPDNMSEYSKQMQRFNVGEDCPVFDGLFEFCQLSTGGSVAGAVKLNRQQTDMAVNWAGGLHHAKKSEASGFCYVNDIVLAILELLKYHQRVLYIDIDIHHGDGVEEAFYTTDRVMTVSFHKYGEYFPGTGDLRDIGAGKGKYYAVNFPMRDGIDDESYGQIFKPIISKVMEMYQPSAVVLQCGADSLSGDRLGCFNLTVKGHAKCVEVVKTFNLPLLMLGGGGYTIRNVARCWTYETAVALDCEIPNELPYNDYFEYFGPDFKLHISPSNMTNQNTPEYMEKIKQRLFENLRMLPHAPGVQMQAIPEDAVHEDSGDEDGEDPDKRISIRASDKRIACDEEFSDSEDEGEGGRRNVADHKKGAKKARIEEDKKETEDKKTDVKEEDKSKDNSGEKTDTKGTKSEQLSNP
Sequence of Histone deacetylase 5 (Homo sapiens) (Q9UQL6 whole entry): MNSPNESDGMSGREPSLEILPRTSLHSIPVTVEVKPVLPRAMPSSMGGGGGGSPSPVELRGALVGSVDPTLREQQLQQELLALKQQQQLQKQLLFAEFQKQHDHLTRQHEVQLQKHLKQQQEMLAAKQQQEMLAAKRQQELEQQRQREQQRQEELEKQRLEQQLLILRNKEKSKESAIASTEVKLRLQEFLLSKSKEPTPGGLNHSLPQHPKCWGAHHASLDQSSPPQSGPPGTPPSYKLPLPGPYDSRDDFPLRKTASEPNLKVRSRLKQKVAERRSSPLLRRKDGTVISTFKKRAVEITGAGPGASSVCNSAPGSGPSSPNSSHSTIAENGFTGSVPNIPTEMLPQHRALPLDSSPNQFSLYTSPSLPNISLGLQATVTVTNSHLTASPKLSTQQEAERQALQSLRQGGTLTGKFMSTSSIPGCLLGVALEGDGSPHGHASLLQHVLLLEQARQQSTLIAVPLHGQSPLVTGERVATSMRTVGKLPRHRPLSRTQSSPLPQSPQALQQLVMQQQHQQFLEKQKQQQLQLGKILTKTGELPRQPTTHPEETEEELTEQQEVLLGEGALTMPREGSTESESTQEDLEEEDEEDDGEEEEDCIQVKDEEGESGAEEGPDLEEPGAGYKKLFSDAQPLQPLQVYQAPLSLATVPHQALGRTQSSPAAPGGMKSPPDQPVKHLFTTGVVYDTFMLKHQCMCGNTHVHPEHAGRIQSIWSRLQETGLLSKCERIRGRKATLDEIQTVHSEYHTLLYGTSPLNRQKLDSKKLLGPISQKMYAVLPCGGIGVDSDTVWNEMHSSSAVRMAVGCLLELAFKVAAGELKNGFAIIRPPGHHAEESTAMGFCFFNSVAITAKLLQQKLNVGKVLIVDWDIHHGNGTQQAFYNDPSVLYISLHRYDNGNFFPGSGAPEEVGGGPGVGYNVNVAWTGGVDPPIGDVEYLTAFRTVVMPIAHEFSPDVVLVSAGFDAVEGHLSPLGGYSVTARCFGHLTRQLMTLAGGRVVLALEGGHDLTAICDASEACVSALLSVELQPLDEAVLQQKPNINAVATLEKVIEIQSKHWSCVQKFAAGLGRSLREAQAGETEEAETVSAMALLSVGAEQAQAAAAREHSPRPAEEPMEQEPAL

Which microsomal CLint at 1 µM [1] does the source give for CNC(=O)CCCCC[C@H](NC(=O)c1cncs1)c1ncc(-c2ccc(-c3ccn[nH]3)cc2)[nH]1 here?
The microsomal CLint at 1 µM was 19 µL/min/mg.

What about the microsomal CLint at 1 µM [2] of the same compound?
The microsomal CLint at 1 µM was 12 µL/min/mg.

And the EC50 (Plasmodium falciparum)?
The EC50 was 450 nM.

And the IC50 [3]?
The IC50 was 16.6 µM.

What about the IC50 (Histone deacetylase 1 [4]) of the same compound?
The IC50 was 1850 nM.

What about the clearance [5] of the same compound?
Its clearance is 247 mL/min/kg.

What about the EC50 [6] of the same compound?
The EC50 was 350 nM.

And the inhibition (Histone deacetylase 1 [7])?
The inhibition was “inactive”.

And the inhibition [8]?
Its inhibition is “inactive”.

And the IC50 (Histone deacetylase 3)?
Its IC50 is 330 nM.

And the inhibition [9]?
The inhibition was “inactive”.

And the inhibition [10]?
The inhibition was “inactive”.

What about the inhibition [11] of the same compound?
Its inhibition is “inactive”.

And the inhibition [12]?
Its inhibition is “inactive”.

What about the inhibition [13] of the same compound?
The inhibition was “inactive”.

And the CC50 at 72 h [14]?
The CC50 at 72 h was over 25 µM.

What about the CC50 at 72 h [15] of the same compound?
Its CC50 at 72 h is over 25 µM.

And the microsomal CLint at 1 µM [16]?
The microsomal CLint at 1 µM was 27 µL/min/mg.
